Test results taken from ChEMBL document CHEMBL3580560, “Isolation, Structural Modification, and HIV Inhibition of Pentacyclic Lupane-Type Triterpenoids from Cassine xylocarpa and Maytenus cuzcoina” (J Nat Prod, 2015).
pIC50: −log10 of the molar value.

Tests used:
[1] = test system: Human immunodeficiency virus 1; experiment: Antiviral activity against HIV1 NL4.3-Ren infected in human MT2 cells assessed as inhibition of viral growth at 10 uM measured 48 hrs post infection by luminometry; format: functional; settings: Human immunodeficiency virus 1, NL4.3-Ren, MT2, 48 h
[2] = Cytotoxicity against mock-infected human MT2 cells assessed as reduction in cell viability incubated for 48 hrs by cell-titer Glo assay; format: cell-based
Outline: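 Uninfected MT-2 cells received RPMI medium instead of viral supernatant and were treated in parallel with the same fivefold dilutions (100–0.032 μM). […] Values are the mean of at least three independent experiments.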

[3] = test system: Human immunodeficiency virus 1; experiment: Antiviral activity against HIV1 NL4.3-Ren infected in human MT2 cells assessed as inhibition of viral growth measured 48 hrs post infection by luminometry; format: functional, organism-based; settings: Human immunodeficiency virus 1, NL4.3-Ren, MT2, 48 h
Outline: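 MT-2 cells infected with X4-tropic HIV-1 NL4.3-Ren supernatant produced in 293T cells. Fivefold serial dilutions from 100 to 0.032 μM were tested. At 48 h postinfection, cells were lysed and Renilla luciferase RLU were measured. IC50 was fitted from the dose–response curve; values are the mean of at least three independent experiments.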

[4] = Selectivity index, ratio of CC50 for mock-infected human MT2 cells to IC50 for HIV1 NL4.3-Ren infected in human MT2 cells; format: functional
[5] = test system: Human immunodeficiency virus 1; experiment: Antiviral activity against HIV1 NL4.3-Ren infected in human MT2 cells assessed as inhibition of viral growth by measuring relative luminescence units at 10 uM measured 48 hrs post infection by luminometry relative to untreated control; format: functional; parameters: scale not given: the % may be the effect or the level left

| SMILES | inhibition at 10 µM [1] | CC50 at 48 h [2] | pIC50 [3] | Ratio CC50/IC50 [4] | Activity [5] |
| --- | --- | --- | --- | --- | --- |
| C=C(C=O)[C@@H]1CC[C@]2(C)CC[C@]3(C)[C@H](CC[C@@H]4[C@@]5(C)CCC(=O)C(C)(C)[C@@H]5[C@H](O)C[C@]43C)[C@@H]12 | > 50% | 10.4 µM | 5.10 | 1.3 | 5% |
| C=C(C=O)[C@@H]1CC[C@]2(C)CC[C@]3(C)[C@H](CC[C@@H]4[C@@]5(C)CCC(=O)C(C)(C)[C@@H]5CC[C@]43C)[C@@H]12 | > 50% | 5.7 µM | 5.85 | 4.2 | 0% |
| C=C(C=O)[C@@H]1CC[C@]2(COC(C)=O)CC[C@]3(C)[C@H](CC[C@@H]4[C@@]5(C)CC[C@H](O)C(C)(C)[C@@H]5CC[C@]43C)[C@@H]12 | > 50% | 14.2 µM | 5.77 | 8.2 | 0% |
| C=C(C)[C@@H]1CC[C@]2(C=O)CC[C@]3(C)[C@H](CC[C@@H]4[C@@]5(C)CCC(=O)C(C)(C)[C@@H]5CC[C@]43C)[C@@H]12 [BETULONAL] | > 50% | 20 µM | 5.38 | 4.8 | – |
| C=C(C)[C@@H]1CC[C@]2(CO)CC[C@]3(C)[C@H](CC[C@@H]4[C@@]5(C)CCC(=O)C(C)(C)[C@@H]5CC[C@]43C)[C@@H]12 [BETULONE] | > 50% | > 100 µM | 5.39 | >24.5 | – |
| C=C(C)[C@@H]1CC[C@]2(C(=O)O)CC[C@]3(C)[C@H](CC[C@@H]4[C@@]5(C)CC[C@H](OC(=O)CC(C)(C)C(=O)O)C(C)(C)[C@@H]5CC[C@]43C)[C@@H]12 [BEVIRIMAT] | > 50% | > 10 µM | 8.00 | >1000 | – |
| C=C(C)[C@@H]1CC[C@]2(C)CC[C@]3(C)[C@@H](CC[C@@H]4[C@@]5(C)[C@@H](O)C[C@H](O)C(C)(C)[C@@H]5CC[C@]43C)[C@@H]12 [GLOCHIDIOL] | > 50% | 20 µM | 4.86 | 1.4 | – |
| C=C1C(=O)O[C@@H]2C[C@]3(C)CC[C@]4(C)[C@H](CC[C@@H]5[C@@]6(C)CCC(=O)C(C)(C)[C@@H]6CC[C@]54C)[C@H]3[C@H]12 [OCHRACEOLIDE A] | > 50% | > 100 µM | 4.41 | >2.6 | – |
